Assay results: ChEMBL document CHEMBL1147097, “Trioxaquines are new antimalarial agents active on all erythrocytic forms, including gametocytes” (Antimicrob Agents Chemother, 2007)
Activity calls are given as the source filed them.

Columns and labels:
[1] = tested on: Plasmodium falciparum; test: Antimalarial activity against chloroquine-resistant Plasmodium falciparum W2 gametocytes (stage 4 & 5); assay type: functional, organism-based
Procedure, shortened: (§1)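 W2 gametocyte cultures treated with 50 mM N-acetyl-D-glucosamine for 3 or 5 days to remove asexual forms. Young (7-day) or old (13-day) cultures exposed to drug dilutions for 48 h. Giemsa thin films made and gametocytes counted per 6,000–10,000 erythrocytes. Mean of three independent experiments.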

[2] = tested on: Plasmodium falciparum; test: Antimalarial activity against chloroquine-resistant Plasmodium falciparum W2 asexual […]; assay type: functional, organism-based
[3] = tested on: Plasmodium falciparum; test: Antimalarial activity against chloroquine-resistant Plasmodium falciparum W2 gametocytes (stage 2 & 3); assay type: functional, organism-based; procedure, shortened: as §1
[4] = tested on: Plasmodium vinckei petteri; test: Antimalarial activity against Plasmodium vinckei petteri infected orally dosed Swiss Albino mice (Mus musculus); assay type: functional
Procedure, shortened: (§2)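 Four-day suppressive test: groups of five female Swiss albino mice infected i.p. on day 0 with 2 × 10^7 parasitized red cells, then dosed once daily for 4 days (i.p., p.o. or s.c.; DMSO vehicle, chloroquine in 0.9% NaCl). Parasitemia read on day 4 vs untreated controls; ED50/ED90 as % growth inhibition; CD50/CD90 = cure (no parasites at 60 days).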

[5] = tested on: Mus musculus; test: Toxicity against Swiss mouse at 400 mg/kg, po after 4 days; assay type: organism-based; parameters: dose 400 mg/kg, route oral; conditions: in vivo, 96 h
Procedure, shortened: (§3)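 Healthy Swiss mice given 100, 200 or 400 mg/kg/day p.o. by gavage for four consecutive days; two to four mice per dose, two experiments. One mouse killed per dose on days 5, 30 and 60. Organs examined against NaCl- or DMSO-treated controls, with H&E sections of stomach.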

[6] = tested on: Plasmodium vinckei petteri; test: Antimalarial activity against Plasmodium vinckei petteri infected subcutaneously dosed Swiss Albino mice (Mus musculus); assay type: functional; procedure, shortened: as §2
[7] = tested on: Plasmodium vinckei petteri; test: Antimalarial activity against Plasmodium vinckei petteri infected intraperitoneally dosed Swiss Albino mice (Mus musculus); assay type: functional; procedure, shortened: as §2
[8] = tested on: Mus musculus; test: Toxicity against Swiss mouse at 100 mg/kg, po after 4 days; assay type: organism-based; parameters: dose 100 mg/kg, route oral; conditions: in vivo, 96 h; procedure, shortened: as §3
[9] = tested on: Mus musculus; test: Toxicity against Swiss mouse at 200 mg/kg, po after 4 days; assay type: organism-based; parameters: dose 200 mg/kg, route oral; conditions: in vivo, 96 h; procedure, shortened: as §3
[10] = tested on: Plasmodium falciparum; test: Antimalarial activity against chloroquine-sensitive Plasmodium falciparum F32; assay type: functional, organism-based
Procedure, shortened: (§4)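 Asexual P. falciparum grown in culture at 37°C under 5% CO2 and exposed to drug dilutions for 48 h. Growth inhibition measured by radioactive micromethod. IC50 read graphically from concentration vs % growth inhibition; mean of at least three independent experiments.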

[11] = tested on: Plasmodium falciparum; test: Antimalarial activity against chloroquine-resistant Plasmodium falciparum FcB1; assay type: functional, organism-based; procedure, shortened: as §4
[12] = tested on: Plasmodium falciparum; test: Antimalarial activity against chloroquine-resistant Plasmodium falciparum FcM29; assay type: functional, organism-based; procedure, shortened: as §4
[13] = tested on: Mus musculus; test: Mortality rate in Plasmodium vinckei petteri infected mice (Mus musculus) at 50 mg/kg, subcutaneously; assay type: functional, organism-based; parameters: dose 50 mg/kg
Procedure, shortened: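 Subacute toxicity: P. vinckei petteri-infected mice dosed on four consecutive days (day 0–3) at 10, 25 or 50 mg/kg/day p.o., i.p. or s.c. Five mice per dose and route.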

[14] = tested on: Plasmodium vinckei petteri; test: Antimalarial activity against Plasmodium vinckei petteri infected mice (Mus musculus) at 13 mg/kg/day, peroral administered 4 days after infection for 4 days; assay type: functional, organism-based
Procedure, shortened: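 Established-infection test: mice infected with 10^6 P. vinckei petteri on day 0 and left untreated until day 4. Then dosed p.o. by gavage once daily in DMSO for 4 days (days 4–7). Thin blood smears taken daily before and after treatment, with follow-up for recrudescence to 60 days.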

[15] = Ratio of LD50 for Swiss mice (Mus musculus) to ED50 for Plasmodium vinckei petteri infected mice (Mus musculus); assay type: functional
Procedure, shortened: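 Therapeutic index: LD50 (healthy Swiss mice, observed 60 days) divided by ED50 from the 4-day P. vinckei petteri suppressive test.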

[16] = tested on: Plasmodium yoelii nigeriensis; test: Antimalarial activity against Plasmodium yoelii nigeriensis infected subcutaneously dosed mice (Mus musculus); assay type: functional
Procedure, shortened: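 Four-day suppressive test with P. yoelii nigeriensis: infected mice given drug once daily for four consecutive days p.o. or s.c. (DMSO vehicle, chloroquine in 0.9% NaCl). Parasitemia compared with untreated controls. Cure was defined as no parasites detected after 60 days, with CD50 taken as the dose curing 50% of mice.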

[17] = Cytotoxicity against human HCT cells assessed as [3H]thymidine incorporation; assay type: cell-based
Procedure, shortened: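 HCT human colorectal tumour cells grown with 10% fetal calf serum and harvested with 0.05% trypsin-EDTA. Plated at 15 × 10^3 cells/well with drug dilutions.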

[18] = tested on: Plasmodium falciparum; test: Antimalarial activity against chloroquine-sensitive Plasmodium falciparum Nigeria; assay type: functional, organism-based, Nigerian; procedure, shortened: as §4

Question: For `O=C1C(O)=C([C@H]2CC[C@H](c3ccc(Cl)cc3)CC2)C(=O)c2ccccc21` [ATOVAQUONE], which IC50 [1] is on record?
Answer: Its IC50 is 50400 nM.

Question: And the IC50 [2]?
Answer: The IC50 was 4.6 nM.

Question: What about the IC50 [3] of the same compound?
Answer: Its IC50 is 24000 nM.

Question: What does the source list for `CC(C)C1=C[C@H]2OC3(CCC(NCCNc4ccnc5cc(Cl)ccc45)CC3)OO[C@@]2(C)CC1` (stereo partly specified) [listing 1 of 2 here]?
Answer: CD50 [4]: 12 mg/kg/day; CD90 [4]: 24 mg/kg/day; ED50 ([4]; Plasmodium vinckei, po): 4 mg/kg/day; ED90 ([4]; Plasmodium vinckei, po): 9 mg/kg/day; Activity [5]: Non-toxic; CD50 [6]: 5 mg/kg/day; CD90 [6]: 8 mg/kg/day; ED50 ([6]; Plasmodium vinckei, sc): 1.5 mg/kg/day; ED90 ([6]; Plasmodium vinckei, sc): 9 mg/kg/day; CD50 [7]: 5 mg/kg/day; CD90 [7]: 8 mg/kg/day; ED50 ([7]; Plasmodium vinckei, ip, read-out: ED50): 0.7 mg/kg/day; ED90 ([7]; Plasmodium vinckei, ip, read-out: ED90): 8 mg/kg/day; Activity [8]: Non-toxic; Activity [9]: Non-toxic

Question: Which results are given for `COc1cc(NC(C)CCCN)c2ncccc2c1` (stereo unspecified) [PRIMAQUINE]?
Answer: IC50 [1]: 1540 nM; IC50 [2]: 1320 nM; IC50 [3]: 4580 nM

Question: Which IC50 [10] does the source give for `CC(C)C1=C[C@H]2OC3(CCC(NCCNc4ccnc5cc(Cl)ccc45)CC3)OO[C@@]2(C)CC1` (stereo in doubt; form 7) [TRIOXAQUINE 3] here?
Answer: Its IC50 is 7 nM.

Question: What about the IC50 [11] of the same compound?
Answer: Its IC50 is 7 nM.

Question: And the IC50 [12]?
Answer: The IC50 was 7 nM.

Question: For `CC(C)C1=C[C@H]2OC3(CCC(NCCNc4ccnc5cc(Cl)ccc45)CC3)OO[C@@]2(C)CC1` (stereo partly specified) [listing 2 of 2 here], which Activity [13] is on record?
Answer: The Activity was “inactive”.

Question: And the Activity [14]?
Answer: The Activity was “Active”.

Question: What about the Ratio LD50/ED50 [15] of the same compound?
Answer: Its Ratio LD50/ED50 is 100.

Question: What does the source list for `CC(C)C1=C[C@H]2OC3(CCC(NCCNc4ccnc5cc(Cl)ccc45)CC3)OO[C@@]2(C)CC1.O=C(O)CC(O)(CC(=O)O)C(=O)O` (stereo in doubt; form 9)?
Answer: ED50 [7]: 3 mg/kg/day; ED90 [7]: 8 mg/kg/day

Question: Which CD50 [16] does the source give for `CCN(CC)CCCC(C)Nc1ccnc2cc(Cl)ccc12` (stereo unspecified) [CHLOROQUINE] here?
Answer: The CD50 was 3 mg/kg/day.

Question: What about the CD90 [16] of the same compound?
Answer: The CD90 was 5 mg/kg/day.

Question: What about the ED50 ([16]; Plasmodium yoelii, sc) of the same compound?
Answer: The ED50 was 3 mg/kg/day.

Question: What about the ED90 ([16]; Plasmodium yoelii, sc) of the same compound?
Answer: Its ED90 is 5 mg/kg/day.

Question: And the IC50 [17]?
Answer: Its IC50 is 50000 nM.

Question: Which results are given for `CC(C)C1=C[C@H]2OC3(CCC(NCCNc4ccnc5cc(Cl)ccc45)CC3)OO[C@@]2(C)CC1` (stereo in doubt; form 1)?
Answer: IC50 [11]: 49 nM; IC50 [12]: 29 nM

Question: Which Ratio LD50/ED50 [15] does the source give for `CC(C)C1=C[C@H]2OC3(CCC(NCCNc4ccnc5cc(Cl)ccc45)CC3)OO[C@@]2(C)CC1` (stereo in doubt; form 5) here?
Answer: Its Ratio LD50/ED50 is 23.

Question: With `CC(C)C1=C[C@H]2OC3(CCC(NCCNc4ccnc5cc(Cl)ccc45)CC3)OO[C@@]2(C)CC1` (stereo in doubt; form 6) [TRIOXAQUINE 3] as the compound, how does the IC50 [18] read?
Answer: Its IC50 is 18 nM.

Question: And the IC50 [10]?
Answer: Its IC50 is 18 nM.

Question: And the IC50 [11]?
Answer: The IC50 was 26 nM.

Question: What about the IC50 [12] of the same compound?
Answer: Its IC50 is 18 nM.
